Results: ChEMBL document CHEMBL5724801, “EUbOPEN Chemogenomics Library - Multiplex” (2024)
Where “and” joins values, the source holds several entries; their conditions need not be identical. Equal values may be shown once.

The compounds below were run on U2OS (assay: Multiplex assay against U2OS). Settings: human, 12 h, 1 µM, compound concentration 1 uM.
Format: toxicity, cell-based
Outline: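 Live cells carried four stains from seeding: Hoechst33342, BioTracker Green Microtubule Cytoskeleton Dye, MitoTracker Red and Annexin V Alexa Fluor 680. They were imaged on a CQ1 microscope at 37°C and 5% CO2 after compound addition. Using CellPathfinder machine-learning gating, cells were split into Hoechst high-intensity objects or normal cells, normal cells into healthy, pyknosed or fragmented nuclei, and pyknosed cells into mitotic or apoptotic; tubulin, mitochondrial-mass and membrane-permeability phenotypes are per cents of healthy-nucleus cells.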

Structure (SMILES) | Population Apoptotic (%) | Population Fragmented Nuclei (%) | Population Healthy Nuclei (%) | Population Hoechst High Intensity Objects (%) | Population Membrane Permeable-Phenotype (%) | Population Mitochondria Different-Phenotype (%) | Population Mitotic Cells (%) | Population Normal (%) | Population Pyknosed Nuclei (%) | Population Tubulin-Different-Phenotype (%)
CCOC(=O)c1c(/C(C#N)=C\N)c2ccc(Cl)c(Cl)c2n1C | 47.83% and 43.48% | 0.85% and 4.7% | 89.38% and 79.87% | 0% | 1.19% and 0.84% | 0% and 5.88% | 52.17% and 56.52% | 100% | 9.77% and 15.44% | 0.95% and 0.84%
Cc1c(C(=O)NCCCN(C)C)sc2ncnc(Nc3ccc(F)cc3OC(C)CF)c12 (stereo unspecified) | 44.9% and 30.77% | 1.42% and 2.65% | 84.66% and 80.13% | 0% | 0.67% and 4.13% | 0% and 15.7% | 55.1% and 69.23% | 100% | 13.92% and 17.22% | 2.68% and 0%

Same assay, conditions: human, 12 h, 1 µM, compound concentration 1 uM

Structure (SMILES) | Total Cell Count
Cc1c(C(=O)NCCCN(C)C)sc2ncnc(Nc3ccc(F)cc3OC(C)CF)c12 (stereo unspecified) | 352 and 151

Same assay, conditions: human, 12 h, 10 µM, compound concentration 10 uM

Structure (SMILES) | Population Apoptotic (%) | Population Healthy Nuclei (%) | Population Hoechst High Intensity Objects (%) | Population Membrane Permeable-Phenotype (%) | Population Mitochondria Different-Phenotype (%) | Population Mitotic Cells (%) | Population Normal (%) | Population Pyknosed Nuclei (%) | Population Tubulin-Different-Phenotype (%) | Total Cell Count
CCOC(=O)c1c(/C(C#N)=C\N)c2ccc(Cl)c(Cl)c2n1C | 43.9% and 26.67% | 86.92% and 80.49% | 0% | 0% and 3.64% | 0% and 2.42% | 56.1% and 73.33% | 100% | 11.17% and 7.32% | 0.31% and 0% | 367 and 205
Cc1c(C(=O)NCCCN(C)C)sc2ncnc(Nc3ccc(F)cc3OC(C)CF)c12 (stereo unspecified) | 33.33% and 29.55% | 69.66% and 65.54% | 0% | 10.97% and 18.56% |  | 66.67% and 70.45% | 100% | 23.6% and 29.73% | 31.61% and 29.9% | 

Same assay, conditions: human, 12 h, 10 µM, compound concentration 10 uM

Structure (SMILES) | Population Fragmented Nuclei (%)
Cc1c(C(=O)NCCCN(C)C)sc2ncnc(Nc3ccc(F)cc3OC(C)CF)c12 (stereo unspecified) | 6.74% and 4.73%

Same assay, conditions: human, 24 h, 1 µM, compound concentration 1 uM

Structure (SMILES) | Population Apoptotic (%) | Population Fragmented Nuclei (%) | Population Healthy Nuclei (%) | Population Hoechst High Intensity Objects (%) | Population Membrane Permeable-Phenotype (%) | Population Mitochondria Different-Phenotype (%) | Population Mitotic Cells (%) | Population Normal (%) | Population Pyknosed Nuclei (%) | Population Tubulin-Different-Phenotype (%)
CCOC(=O)c1c(/C(C#N)=C\N)c2ccc(Cl)c(Cl)c2n1C | 38.46% and 52.38% | 0.82% and 3.3% | 90.7% and 85.16% | 0% | 0.9% and 3.87% | 0% and 2.58% | 61.54% and 47.62% | 100% | 8.48% and 11.54% | 1.62% and 1.29%
Cc1c(C(=O)NCCCN(C)C)sc2ncnc(Nc3ccc(F)cc3OC(C)CF)c12 (stereo unspecified) | 56% and 51.85% | 3.61% and 5.17% | 85.77% and 79.31% | 0% | 1.49% and 4.35% |  | 44% and 48.15% | 100% | 10.62% and 15.52% | 1.98% and 0%

Same assay, conditions: human, 24 h, 1 µM, compound concentration 1 uM

Structure (SMILES) | Total Cell Count
Cc1c(C(=O)NCCCN(C)C)sc2ncnc(Nc3ccc(F)cc3OC(C)CF)c12 (stereo unspecified) | 471 and 174

Same assay, conditions: human, 24 h, 10 µM, compound concentration 10 uM

Structure (SMILES) | Population Apoptotic (%) | Population Fragmented Nuclei (%) | Population Healthy Nuclei (%) | Population Hoechst High Intensity Objects (%) | Population Membrane Permeable-Phenotype (%) | Population Mitochondria Different-Phenotype (%) | Population Mitotic Cells (%) | Population Normal (%) | Population Pyknosed Nuclei (%) | Population Tubulin-Different-Phenotype (%)
CCOC(=O)c1c(/C(C#N)=C\N)c2ccc(Cl)c(Cl)c2n1C | 49.09% and 33.33% | 1.8% and 9.69% | 87.17% and 84.5% | 0% | 0.46% and 1.38% | 0% and 1.38% | 50.91% and 66.67% | 100% | 11.02% and 5.81% | 0.92% and 0.46%
Cc1c(C(=O)NCCCN(C)C)sc2ncnc(Nc3ccc(F)cc3OC(C)CF)c12 (stereo unspecified) | 35% and 38.46% | 3.34% and 4.57% | 63.26% and 58.29% | 0% | 3.96% and 12.75% |  | 65% and 61.54% | 100% | 33.4% and 37.14% | 59.08% and 40.2%

Same assay, conditions: human, 24 h, 10 µM, compound concentration 10 uM

Structure (SMILES) | Total Cell Count
CCOC(=O)c1c(/C(C#N)=C\N)c2ccc(Cl)c(Cl)c2n1C | 499 and 258
Cc1c(C(=O)NCCCN(C)C)sc2ncnc(Nc3ccc(F)cc3OC(C)CF)c12 (stereo unspecified) | 479 and 175

Same assay, conditions: human, 48 h, 1 µM, compound concentration 1 uM

Structure (SMILES) | Population Apoptotic (%) | Population Fragmented Nuclei (%) | Population Healthy Nuclei (%) | Population Hoechst High Intensity Objects (%) | Population Membrane Permeable-Phenotype (%) | Population Mitochondria Different-Phenotype (%) | Population Mitotic Cells (%) | Population Normal (%) | Population Pyknosed Nuclei (%) | Population Tubulin-Different-Phenotype (%)
CCOC(=O)c1c(/C(C#N)=C\N)c2ccc(Cl)c(Cl)c2n1C | 46.46% and 70.83% | 2.55% and 2.93% | 88.73% and 89.25% | 0% | 0.6% and 3.28% | 0% and 2.55% | 53.54% and 29.17% | 100% | 8.71% and 7.82% | 0.4% and 1.82%
Cc1c(C(=O)NCCCN(C)C)sc2ncnc(Nc3ccc(F)cc3OC(C)CF)c12 (stereo unspecified) | 48.89% and 51.28% | 4.16% and 5.07% | 85.73% and 80.8% | 0% | 1.31% and 1.35% | 0.13% and 8.52% | 51.11% and 48.72% | 100% | 10.11% and 14.13% | 2.1% and 0.45%

Same assay, conditions: human, 48 h, 10 µM, compound concentration 10 uM

Structure (SMILES) | Population Apoptotic (%) | Population Fragmented Nuclei (%) | Population Healthy Nuclei (%) | Population Hoechst High Intensity Objects (%) | Population Membrane Permeable-Phenotype (%) | Population Mitochondria Different-Phenotype (%) | Population Mitotic Cells (%) | Population Normal (%) | Population Pyknosed Nuclei (%) | Population Tubulin-Different-Phenotype (%)
CCOC(=O)c1c(/C(C#N)=C\N)c2ccc(Cl)c(Cl)c2n1C | 37.84% and 47.83% | 3.52% and 4.86% | 85.01% and 83.38% | 0% | 1.09% and 0.92% | 0% and 1.84% | 62.16% and 52.17% | 100% | 11.48% and 11.76% | 1.09% and 0%
Cc1c(C(=O)NCCCN(C)C)sc2ncnc(Nc3ccc(F)cc3OC(C)CF)c12 (stereo unspecified) | 53.75% and 63.55% | 4.47% and 3.47% | 48.42% and 34.68% | 0.19% and 1.14% | 12.31% and 18.33% |  | 46.25% and 36.45% | 99.81% and 98.86% | 47.11% and 61.85% | 44.62% and 53.33%

Same assay, conditions: human, 48 h, 10 µM, compound concentration 10 uM

Structure (SMILES) | Total Cell Count
CCOC(=O)c1c(/C(C#N)=C\N)c2ccc(Cl)c(Cl)c2n1C | 967 and 391
